Laboratory results from ChEMBL document CHEMBL3992493, “New approach of delivering cytotoxic drugs towards CAIX expressing cells: A concept of dual-target drugs” (Eur J Med Chem, 2017).
Activity calls are given as the source filed them. The rule behind the calls is not given here.

Experiments:
Carbonic anhydrase 9 = Carbonic anhydrase 9 (Homo sapiens, UniProt Q16790); experiment: Binding affinity to recombinant human carbonic anhydrase 9 after 15 mins by stopped-flow CO2 hydration assay
MDCK [1] = experiment: Cytotoxicity against MDCK cells expressing carbonic anhydrase 9 assessed as reduction in cell viability after 72 hrs under hypoxic condition by Alamar blue assay; format: functional, cell-based; settings: Canis lupus familiaris
MDCK [2] = experiment: Cytotoxicity against carbonic anhydrase 9 knockdown MDCK cells assessed as reduction in cell viability after 72 hrs under hypoxic condition by Alamar blue assay; format: cell-based; settings: Canis lupus familiaris
MDCK [3] = experiment: Cytotoxicity against carbonic anhydrase 9 knockdown MDCK cells assessed as reduction in cell viability after 72 hrs under normoxic condition by Alamar blue assay; format: cell-based; settings: Canis lupus familiaris
MDCK [4] = experiment: Cytotoxicity against MDCK cells expressing carbonic anhydrase 9 assessed as reduction in cell viability after 72 hrs under normoxic condition by Alamar blue assay; format: functional, cell-based; settings: Canis lupus familiaris
MDCK [5] = experiment: Cytotoxicity against MDCK cells expressing carbonic anhydrase 9 assessed as reduction in cell viability at 50 nM after 72 hrs under anoxic condition by Alamar blue assay; format: functional, cell-based; settings: Canis lupus familiaris
How it was run: (§1)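 ATR inhibitor without irradiation: MDCK CAIX+ or scrambled-control CAIX− cells were preconditioned 24 h at ≤0.02% O2 (anoxia) or 21% O2. Compound was added in 0.5% DMSO for 72 h, then washed off. Cells regrew 72 h under normoxia, followed by 2 h alamarBlue conversion. Viability is relative to control.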

MDCK [6] = experiment: Cytotoxicity against carbonic anhydrase 9 knockdown MDCK cells assessed as reduction in cell viability at 50 nM after 72 hrs under anoxic condition by Alamar blue assay; format: cell-based, Canis lupus familiaris; settings: dog, 0.05 µM; how it was run: as §1
MDCK [7] = experiment: Cytotoxicity against carbonic anhydrase 9 knockdown MDCK cells assessed as reduction in cell viability at 50 nM pretreated for 1 hr followed by 4 Gy irradiation under anoxic condition by Alamar blue assay; format: cell-based, Canis lupus familiaris; settings: dog, 0.05 µM
How it was run: (§2)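 ATR inhibitor plus radiation: MDCK CAIX+/CAIX− cells were preconditioned 24 h under normoxia (21% O2) or anoxia (≤0.02% O2). Compound in 0.5% DMSO was added 1 h before X-irradiation, 2 Gy normoxic or 4 Gy anoxic. Total compound exposure was 72 h, then washout and 72 h normoxic regrowth. Readout was 2 h alamarBlue conversion, as relative viability.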

Carbonic anhydrase 1 = Carbonic anhydrase 1 (Homo sapiens, UniProt P00915); experiment: Binding affinity to recombinant human carbonic anhydrase 1 after 15 mins by stopped-flow CO2 hydration assay
Sequence of Carbonic anhydrase 1 (P00915 whole entry): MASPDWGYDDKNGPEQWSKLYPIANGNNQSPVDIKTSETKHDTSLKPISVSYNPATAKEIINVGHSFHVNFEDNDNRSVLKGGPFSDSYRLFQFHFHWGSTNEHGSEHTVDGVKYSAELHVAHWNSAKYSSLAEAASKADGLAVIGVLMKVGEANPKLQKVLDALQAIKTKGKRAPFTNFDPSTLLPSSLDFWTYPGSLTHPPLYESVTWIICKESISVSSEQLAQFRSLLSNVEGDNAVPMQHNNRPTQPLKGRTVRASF

MDCK [8] = experiment: Cytotoxicity against MDCK cells expressing carbonic anhydrase 9 assessed as reduction in cell viability at 50 nM pretreated for 1 hr followed by 4 Gy irradiation under anoxic condition by Alamar blue assay; format: functional, cell-based; settings: Canis lupus familiaris; how it was run: as §2
MDCK [9] = experiment: Cytotoxicity against MDCK cells expressing carbonic anhydrase 9 assessed as reduction in cell viability at 50 nM pretreated for 1 hr followed by 2 Gy irradiation under normoxic condition by Alamar blue assay; format: functional, cell-based; settings: Canis lupus familiaris; how it was run: as §2
MDCK [10] = experiment: Cytotoxicity against carbonic anhydrase 9 knockdown MDCK cells assessed as reduction in cell viability at 50 nM pretreated for 72 hrs followed by 72 hrs incubation under normoxic condition by Alamar blue assay; format: cell-based, Canis lupus familiaris; settings: dog, 0.05 µM; how it was run: as §1
Carbonic anhydrase 2 = Carbonic anhydrase 2 (Homo sapiens, UniProt P00918); experiment: Binding affinity to recombinant human carbonic anhydrase 2 after 15 mins by stopped-flow CO2 hydration assay
Carbonic anhydrase 12 = Carbonic anhydrase 12 (Homo sapiens, UniProt O43570); experiment: Binding affinity to recombinant human carbonic anhydrase 12 after 15 mins by stopped-flow CO2 hydration assay
Sequence of Carbonic anhydrase 12 (O43570 whole entry): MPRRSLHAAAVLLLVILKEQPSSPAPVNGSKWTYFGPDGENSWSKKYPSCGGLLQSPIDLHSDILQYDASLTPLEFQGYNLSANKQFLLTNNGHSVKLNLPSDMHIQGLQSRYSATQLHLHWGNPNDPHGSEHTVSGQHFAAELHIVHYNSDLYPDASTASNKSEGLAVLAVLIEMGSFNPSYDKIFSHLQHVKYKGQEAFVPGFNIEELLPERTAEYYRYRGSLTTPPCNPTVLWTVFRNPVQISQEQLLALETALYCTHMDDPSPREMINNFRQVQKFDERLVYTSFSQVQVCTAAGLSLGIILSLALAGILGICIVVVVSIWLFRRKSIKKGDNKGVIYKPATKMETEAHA

MDCK [11] = experiment: Cytotoxicity against MDCK cells expressing carbonic anhydrase 9 assessed as reduction in cell viability at 50 nM pretreated for 72 hrs followed by 72 hrs incubation under normoxic condition by Alamar blue assay; format: functional, cell-based; settings: Canis lupus familiaris; how it was run: as §1
MDCK [12] = experiment: Cytotoxicity against MDCK cells expressing carbonic anhydrase 9 assessed as reduction in cell viability after 2 hrs under hypoxic condition by Alamar blue assay; format: functional, cell-based; settings: Canis lupus familiaris
How it was run: (§3)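 MDCK cells transfected with human CAIX (CAIX+) or scrambled control vector (CAIX−), in DMEM/10% FBS, seeded and attached overnight. Medium replaced with pre-equilibrated hypoxic DMEM (0.2% O2, 5% CO2) for 24 h. Compounds in DMSO (0.5%) added for 2 h, then washed off. Cells regrown 72 h in normoxia. Viability read by alamarBlue conversion for 2 h under normoxia.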

MDCK [13] = experiment: Cytotoxicity against carbonic anhydrase 9 knockdown MDCK cells assessed as reduction in cell viability after 2 hrs under hypoxic condition by Alamar blue assay; format: cell-based; settings: Canis lupus familiaris; how it was run: as §3
MDCK [14] = experiment: Cytotoxicity against carbonic anhydrase 9 knockdown MDCK cells assessed as reduction in cell viability preincubated for 2 hrs followed by 72 hrs incubation under normoxic condition by Alamar blue assay; format: cell-based; settings: Canis lupus familiaris
MDCK [15] = experiment: Cytotoxicity against MDCK cells expressing carbonic anhydrase 9 assessed as reduction in cell viability preincubated for 2 hrs followed by 72 hrs incubation under normoxic condition by Alamar blue assay; format: functional, cell-based; settings: Canis lupus familiaris
How it was run: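 CAIX-overexpressing or scrambled-vector MDCK cells in DMEM/10% FBS, attached overnight, held 24 h at 21% O2/5% CO2. Drug added (0.5% DMSO vehicle) for 2 h, washed off, then 72 h further normoxic growth. Viability measured by 2 h alamarBlue conversion under normoxia.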

| Ki (Carbonic anhydrase 9) [nM] | Structure (SMILES) | IC50 (MDCK [1]) [mM] | IC50 (MDCK [2]) [mM] | IC50 (MDCK [3]) [mM] | IC50 (MDCK [4]) [mM] | Activity (MDCK [5]) | Activity (MDCK [6]) | Activity (MDCK [7]) | Ki (Carbonic anhydrase 1) [µM] | Activity (MDCK [8]) | Activity (MDCK [9]) | Activity (MDCK [10]) | Ki (Carbonic anhydrase 2) [nM] | Ki (Carbonic anhydrase 12) [µM] | Activity (MDCK [11]) | IC50 (MDCK [12]) [µM] | IC50 (MDCK [13]) [µM] | IC50 (MDCK [14]) [µM] | IC50 (MDCK [15]) [µM] |
| --- | --- | --- | --- | --- | --- | --- | --- | --- | --- | --- | --- | --- | --- | --- | --- | --- | --- | --- | --- |
| 271 | Cn1nnc2c(C(=O)NCc3ccc(S(N)(=O)=O)cc3)ncn2c1=O | > 1 | > 1 | > 1 | > 1 |  |  |  |  |  |  |  |  |  |  |  |  |  |  |
| 176 | Cn1nnc2c(C(=O)Nc3nnc(S(N)(=O)=O)s3)ncn2c1=O | > 1 | > 1 | > 1 | > 1 |  |  |  |  |  |  |  |  |  |  |  |  |  |  |
| 307 | NS(=O)(=O)c1ccc(CCNc2n[n+]([O-])c3cc4c(cc3[n+]2[O-])CCC4)cc1 |  |  |  |  |  |  |  |  |  |  |  |  |  |  | > 300 | > 300 | > 300 | > 300 |
| 37.1 | Cn1nnc2c(C(=O)NCCc3ccc(S(N)(=O)=O)cc3)ncn2c1=O | > 1 | > 1 | > 1 | > 1 |  |  |  |  |  |  |  |  |  |  |  |  |  |  |

Second part, the compound before the results:

| Structure (SMILES) | Ki (Carbonic anhydrase 9) [nM] | IC50 (MDCK [1]) [mM] | IC50 (MDCK [2]) [mM] | IC50 (MDCK [3]) [mM] | IC50 (MDCK [4]) [mM] | Activity (MDCK [5]) | Activity (MDCK [6]) | Activity (MDCK [7]) | Ki (Carbonic anhydrase 1) [µM] | Activity (MDCK [8]) | Activity (MDCK [9]) | Activity (MDCK [10]) | Ki (Carbonic anhydrase 2) [nM] | Ki (Carbonic anhydrase 12) [µM] | Activity (MDCK [11]) | IC50 (MDCK [12]) [µM] | IC50 (MDCK [13]) [µM] | IC50 (MDCK [14]) [µM] | IC50 (MDCK [15]) [µM] |
| --- | --- | --- | --- | --- | --- | --- | --- | --- | --- | --- | --- | --- | --- | --- | --- | --- | --- | --- | --- |
| CNCc1ccc(-c2cc(-c3nc(-c4ccc(S(=O)(=O)C(C)C)cc4)cnc3NS(N)(=O)=O)on2)cc1 | > 50000 |  |  |  |  | Active | Toxic | Non-Toxic | > 50 | inactive | inactive | Toxic | > 50000 | > 50 | Active |  |  |  |  |
| NS(=O)(=O)c1ccc(CCNC(=O)CCCc2ccc(N(CCCl)CCCl)cc2)cc1 | 4610 |  |  |  |  |  |  |  | 8.4 |  |  |  | 450 | 10.2 |  | 100 | 18 | 18 | 100 |
| NS(=O)(=O)c1ccc(NC(=O)CCCc2ccc(N(CCCl)CCCl)cc2)cc1 | 172 |  |  |  |  |  |  |  | 0.073 |  |  |  | 9 | 0.689 |  | 95 | 100 | 100 | 87 |
| NS(=O)(=O)c1ccc(CNC(=O)OCCCCc2ccc(N(CCCl)CCCl)cc2)cc1 | 4130 |  |  |  |  |  |  |  | 6.14 |  |  |  | 265 | 9.57 |  | 100 | 52 | 86 | 98 |
